Measured values taken from ChEMBL document CHEMBL1806456, “Chemistry of ecteinascidins. Part 3: preparation of 2'-N-acyl derivatives of ecteinascidin 770 and evaluation of cytotoxicity” (Bioorg Med Chem, 2011).

Tests used:
Assay type in all cases: functional, cell-based
[1] = test system: HCT-116; experiment: Cytotoxicity against human HCT116 cells after 4 days by MTT assay; settings: HCT-116, 96 h
Method in brief: (§1)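 Cells seeded as single-cell suspension, 2 × 10³ cells/well, onto serially diluted compounds in microplates; cultured 4 d. Viable cells counted with a cell counting kit. IC50 taken as concentration giving 50% growth inhibition relative to untreated control.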

[2] = test system: QG-56; experiment: Cytotoxicity against human QG56 cells after 4 days by MTT assay; settings: QG-56, 96 h; method in brief: as §1
[3] = test system: DU-145; experiment: Cytotoxicity against human DU145 cells after 4 days by MTT assay; settings: DU-145, 96 h; method in brief: as §1

SMILES | IC50 [1] | IC50 [2] | IC50 [3]
C=CCOc1cc2c(cc1OC)[C@@]1(CS[C@@H]3c4c(OC(C)=O)c(C)c5c(c4[C@@H](COC1=O)N1[C@@H]3[C@H]3c4c(cc(C)c(OC)c4OCC=C)C[C@@H]([C@@H]1C#N)N3C)OCO5)N(C(=O)c1ccccc1Br)CC2 | > 1000 nM | > 1000 nM | > 1000 nM
COc1cc2c(cc1O)CCN(C(=O)c1ccccc1)[C@]21CS[C@@H]2c3c(OC(C)=O)c(C)c4c(c3[C@@H](COC1=O)N1[C@@H]2[C@H]2c3c(cc(C)c(OC)c3O)C[C@@H]([C@@H]1C#N)N2C)OCO4 | 0.37 nM | 1 nM | 1.1 nM
COc1cc2c(cc1O)CCN(C(=O)c1ccc([N+](=O)[O-])cc1)[C@]21CS[C@@H]2c3c(OC(C)=O)c(C)c4c(c3[C@@H](COC1=O)N1[C@@H]2[C@H]2c3c(cc(C)c(OC)c3O)C[C@@H]([C@@H]1C#N)N2C)OCO4 | 0.38 nM | 1.1 nM | 1 nM
COc1cc2c(cc1O)CCN(C(=O)c1cccc([N+](=O)[O-])c1)[C@]21CS[C@@H]2c3c(OC(C)=O)c(C)c4c(c3[C@@H](COC1=O)N1[C@@H]2[C@H]2c3c(cc(C)c(OC)c3O)C[C@@H]([C@@H]1C#N)N2C)OCO4 | 0.14 nM | 0.43 nM | 0.73 nM
COc1cc2c(cc1O)CCN(C(=O)c1ccncc1)[C@]21CS[C@@H]2c3c(OC(C)=O)c(C)c4c(c3[C@@H](COC1=O)N1[C@@H]2[C@H]2c3c(cc(C)c(OC)c3O)C[C@@H]([C@@H]1C#N)N2C)OCO4 | 0.045 nM | 0.2 nM | 0.3 nM
COc1cc2c(cc1O)CCN(C(=O)c1cccnc1)[C@]21CS[C@@H]2c3c(OC(C)=O)c(C)c4c(c3[C@@H](COC1=O)N1[C@@H]2[C@H]2c3c(cc(C)c(OC)c3O)C[C@@H]([C@@H]1C#N)N2C)OCO4 | 0.13 nM | 0.4 nM | 0.72 nM
COc1cc2c(cc1O)CCN(C(=O)c1ccnc3ccccc13)[C@]21CS[C@@H]2c3c(OC(C)=O)c(C)c4c(c3[C@@H](COC1=O)N1[C@@H]2[C@H]2c3c(cc(C)c(OC)c3O)C[C@@H]([C@@H]1C#N)N2C)OCO4 | 0.067 nM | 0.23 nM | 0.16 nM
COc1cc2c(cc1O)CCN(C(=O)c1cccc3ncccc13)[C@]21CS[C@@H]2c3c(OC(C)=O)c(C)c4c(c3[C@@H](COC1=O)N1[C@@H]2[C@H]2c3c(cc(C)c(OC)c3O)C[C@@H]([C@@H]1C#N)N2C)OCO4 | 0.086 nM | 0.36 nM | 0.92 nM
COc1cc2c(cc1O)CCN(C(=O)c1ccc3ncccc3c1)[C@]21CS[C@@H]2c3c(OC(C)=O)c(C)c4c(c3[C@@H](COC1=O)N1[C@@H]2[C@H]2c3c(cc(C)c(OC)c3O)C[C@@H]([C@@H]1C#N)N2C)OCO4 | 0.045 nM | 0.16 nM | 0.043 nM
C=CCOc1cc2c(cc1OC)[C@@]1(CS[C@@H]3c4c(OC(C)=O)c(C)c5c(c4[C@@H](COC1=O)N1[C@@H]3[C@H]3c4c(cc(C)c(OC)c4OCC=C)C[C@@H]([C@@H]1C#N)N3C)OCO5)N(C(=O)/C=C/c1ccccc1)CC2 | 630 nM | > 1000 nM | > 1000 nM
C=CCOc1cc2c(cc1OC)[C@@]1(CS[C@@H]3c4c(OC(C)=O)c(C)c5c(c4[C@@H](COC1=O)N1[C@@H]3[C@H]3c4c(cc(C)c(OC)c4OCC=C)C[C@@H]([C@@H]1C#N)N3C)OCO5)N(C(=O)/C=C/c1ccc([N+](=O)[O-])cc1)CC2 | 520 nM | 8500 nM | 7500 nM
COc1cc2c(cc1O)CCN(C(=O)/C=C/c1ccccc1)[C@]21CS[C@@H]2c3c(OC(C)=O)c(C)c4c(c3[C@@H](COC1=O)N1[C@@H]2[C@H]2c3c(cc(C)c(OC)c3O)C[C@@H]([C@@H]1C#N)N2C)OCO4 | 0.053 nM | 0.33 nM | 0.24 nM
COc1cc2c(cc1O)CCN(C(=O)/C=C/c1ccc([N+](=O)[O-])cc1)[C@]21CS[C@@H]2c3c(OC(C)=O)c(C)c4c(c3[C@@H](COC1=O)N1[C@@H]2[C@H]2c3c(cc(C)c(OC)c3O)C[C@@H]([C@@H]1C#N)N2C)OCO4 | 0.6 nM | 2.4 nM | 0.81 nM
C=CCOc1c(OC)c(C)cc2c1[C@@H]1[C@@H]3[C@@H]4SC[C@]5(C(=O)OC[C@H](c6c7c(c(C)c(OC(C)=O)c64)OCO7)N3[C@@H](C#N)[C@H](C2)N1C)c1cc(OC)c(O)cc1CCN5C(=O)/C=C/c1ccc([N+](=O)[O-])cc1 | 2.7 nM | 9.8 nM | 5 nM
COc1cc2c(cc1O)CCN[C@]21CS[C@@H]2c3c(OC(C)=O)c(C)c4c(c3[C@H](COC1=O)N1[C@@H]2[C@H]2c3c(cc(C)c(OC)c3O)C[C@@H]([C@@H]1C#N)N2C)OCO4 [ECTEINASCIDIN 770] | 0.6 nM | 2.4 nM | 0.81 nM
